This is an account of results in publication PMC8412899 (ACS Omega, 2021).

Series [1] can be described thus: In vivo PK characteristics. Also on record: species or system mice. The note with it: mouse, iv, 12.5 mg/kg.
Another series has as its system cleaved PARP. Nature of the series: In vivo PD: increase of cleaved PARP in AMO1 xenografted mice. The note with it: for PARP activation (fold): AMO1 xenografted mice, 16 h after i.v. bolus treatment at 12.5 mg/kg. Summed up: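 Female CB-17 SCID mice (6–7 weeks) were implanted s.c. with 5 × 10⁶ AMO-1 cells in 50:50 medium:Matrigel. At ~200 mm³ tumor volume they were randomized, n = 3 per group. Test compound in 20% HPbCD/25 mM HCl was given as a single 12.5 mg/kg i.v. bolus. Cleaved PARP increase was measured in tumors 16 h later.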

Series [2] in a line: Atropoisomer stability in solution. In kind it is physicochemical.
The target of the next series is MCL-1 (Homo sapiens, UniProt Q07820). Nature of the series: QA. The note with it: for Ki: QA MCL-1 Ki. It is filed as binding.
Sequence of MCL-1 (Q07820 whole entry): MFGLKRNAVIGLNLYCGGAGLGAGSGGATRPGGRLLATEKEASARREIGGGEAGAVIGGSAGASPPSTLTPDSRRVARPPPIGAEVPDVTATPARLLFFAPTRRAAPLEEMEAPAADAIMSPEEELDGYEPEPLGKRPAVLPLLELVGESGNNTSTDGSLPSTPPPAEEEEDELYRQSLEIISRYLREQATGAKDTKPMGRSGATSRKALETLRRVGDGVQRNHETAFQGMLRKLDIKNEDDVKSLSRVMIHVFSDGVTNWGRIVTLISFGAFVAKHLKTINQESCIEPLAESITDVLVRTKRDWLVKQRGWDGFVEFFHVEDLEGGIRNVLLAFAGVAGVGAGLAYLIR
For series [3], the system named is human multiple myeloma cell line xenograft (AMO-1). Nature of the series: AMO-1 efficacy model. The note with it: QD5, i.v. bolus; for %TGI (day): D14. In kind it is in vivo, mice. In a few lines: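 Female CB-17 SCID mice (6–7 weeks) received 5 × 10⁶ AMO-1 cells s.c. in the right flank, in 50:50 growth medium:Matrigel. At ~200 mm³ they were randomized, n = 8. Freshly prepared test compound in 20% HPbCD/25 mM HCl was given i.v. daily ×5. Calipers were read 2–3×/week; volume = length × width²/2. TGI was taken at the control group's last day and at maximum; TGD used a 500 mm³ median.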

For a further series, the system named is NCI-H929 cells. The series is described as follows: MTT cell viability assay of NCI H929 cell line. The note with it: than 16a. It is filed as cell-based. On the technique in general: Tetrazolium dyes change colour on reduction, which living cells bring about.

By AUC is commonly meant concentration integrated over time. A high value points to high exposure. For orientation: clearance means the volume of plasma or blood freed of the substance per unit of time. In the case of `COc1ccccc1-c1nccc(COc2ccccc2C[C@@H](Oc2ncnc3sc(-c4ccc(F)cc4)c(-c4ccc(OCCN5CCN(C)CC5)c(Cl)c4C)c23)C(=O)O)n1` [Compound 16a, (2R)-2-{[(5Sa)-5-{3-Chloro-2-methyl-4-[2-(4-methylpiperazin-1-yl)ethoxy]phenyl}-6-(4-fluorophenyl)thieno[2,3-d]pyrimidin-4-yl]oxy}-3-(2-{[2-(2-methoxyphenyl)pyrimidin-4-yl]methoxy}phenyl)propanoic Acid], in series [1], the AUC stood at 34000 ng·h/mL and the clearance stood at 6 mL/min/kg.

A word on the Ki: it is a measure of affinity in units of concentration, obtained from inhibition or displacement. Read a low Ki as a stronger hold on the target. Consider `COc1ccccc1-c1nccc(COc2ccccc2C[C@@H](Oc2ncnc3c2c(-c2ccc(OCCN4CCN(C)CC4)c(Cl)c2C)c(-c2ccc(F)cc2)n3C)C(=O)O)n1` [Compound 23, (2R)-2-[(5Sa)-5-[3-Chloro-2-methyl-4-[2-(4-methylpiperazin-1-yl)ethoxy]phenyl]-6-(4-fluorophenyl)-7-methyl-pyrrolo[2,3-d]pyrimidin-4-yl]oxy-3-[2-[[2-(2-methoxyphenyl)pyrimidin-4-yl]methoxy]phenyl]propanoic Acid], for which, in the series with cleaved PARP, the “PARP activation (fold)” value came to 5 fold. Also, in series [2], the atropoisomer stability result was “rapid isomerization”. This molecule also displayed a Ki on MCL-1 of 0.64 nM. The fold less active entry at MCL-1 (compared to 16a, affinity and activity) is listed as “about 20 fold”.

Regarding `COc1ccccc1-c1nccc(COc2ccccc2C[C@@H](Oc2ncnc3oc(-c4ccc(F)cc4)c(-c4ccc(OCCN5CCN(C)CC5)c(Cl)c4C)c23)C(=O)O)n1` [Compound 24, (2R)-2-{[5-{3-Chloro-2-methyl-4-[2-(4-methylpiperazin-1-yl)ethoxy]phenyl}-6-(4-fluorophenyl)furo[2,3-d]pyrimidin-4-yl]oxy}-3-(2-{[2-(2-methoxyphenyl)pyrimidin-4-yl]methoxy}phenyl)propanoic Acid], the “PARP activation (fold)” value in the series with cleaved PARP is recorded as 129 fold. Besides, the atropoisomer stability entry in series [2] is given as “equilibrate rapidly in solution to give a 1:1 mixture”. Affinity on MCL-1 was put at a Ki of 0.036 nM. For the same molecule, the “time to reach 500 mm^3 (median of the group)” value in series [3] (6.25 mpk) is listed as 28; in series [3] (12.5 mpk), 37. The entries for the “%TGI (day)” value in series [3] (6.25 mpk) and in series [3] (12.5 mpk) were 103.5 (D14) % and 107.7 (D14) %, respectively. Moreover, the “%TGI max (day)” value in series [3] (6.25 mpk, d7) was 122.7 (d7) %; in series [3] (12.5 mpk, d2) it was 184.8 (d2) %. Besides, the “cellular activity, fold less” value with NCI-H929 cells is on record as 10 fold. In series [1], the AUC stood at 56000 ng·h/mL. This molecule also showed a clearance in series [1] of 2.5 mL/min/kg.

`COc1ccccc1-c1nccc(COc2ccccc2C[C@@H](Nc2ncnc3oc(-c4ccc(F)cc4)c(-c4ccc(OCCN5CCN(C)CC5)c(Cl)c4C)c23)C(=O)O)n1` [Compound 25, N-[(5Sa)-5-{3-Chloro-2-methyl-4-[2-(4-methylpiperazin-1-yl)ethoxy]phenyl}-6-(4-fluorophenyl)furo[2,3-d]pyrimidin-4-yl]-2-{[2-(2-methoxyphenyl)pyrimidin-4-yl]methoxy}-D-phenylalanine]: the “PARP activation (fold)” value with cleaved PARP was 60 fold. Further, in the series with cleaved PARP (than for the hydroxy acid analogue), the “PARP activation, fold less” value is on record as “about 2 fold”. For the same molecule, the atropoisomer stability result in series [2] is “stable in solution”. This molecule displayed a Ki at MCL-1 of 0.61 nM.
